Where two headings read alike, the source gives them in different places.
Experiments:
CYP101D1 [1] = molecular target: T1, CYP101D1 (Novosphingobium aromaticivorans, UniProt Q2GB12); assay: isothermal titration calorimetry; type: binding
T1 sequence (Q2GB12 1-421): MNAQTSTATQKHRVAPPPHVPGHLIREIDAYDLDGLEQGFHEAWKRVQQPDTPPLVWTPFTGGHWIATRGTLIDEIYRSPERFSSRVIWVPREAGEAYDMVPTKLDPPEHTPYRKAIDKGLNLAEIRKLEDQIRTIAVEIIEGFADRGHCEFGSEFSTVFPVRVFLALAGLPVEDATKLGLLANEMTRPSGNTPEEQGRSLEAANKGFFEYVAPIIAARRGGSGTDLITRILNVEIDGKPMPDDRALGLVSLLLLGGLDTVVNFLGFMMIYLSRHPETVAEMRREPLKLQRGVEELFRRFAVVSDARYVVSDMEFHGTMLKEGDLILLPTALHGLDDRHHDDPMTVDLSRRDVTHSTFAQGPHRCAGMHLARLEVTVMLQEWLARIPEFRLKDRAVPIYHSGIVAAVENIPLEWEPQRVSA
Outline: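 CYP101D1, expressed His-tagged in E. coli BL21(DE3), Ni-IMAC purified, thrombin-cleaved and gel-filtered. ITC at 25°C in 50 mM potassium phosphate without reducing agents. Either 600 μM–1 mM test compound was titrated into 40–50 μM CYP101D1, or 2 mM redox partner into 50 μM CYP101D1 (±1 mM camphor). 18 × 2 μL injections, 150 s apart, 750 rpm. Corrected for dilution enthalpy. 3–5 runs.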

CYP101D1 [2] = molecular target: CYP101D1 (UniProt Q2GB12); assay: ITC
CYP101D1 [3] = molecular target: CYP101D1 (UniProt Q2GB12); assay: ITC; remark: listed apart in the source
CYP101D1 [4] = molecular target: CYP101D1 (UniProt Q2GB12); assay: ITC; remark: listed apart in the source
CYP101D1 [5] = molecular target: CYP101D1 (UniProt Q2GB12); assay: ITC; remark: listed apart in the source

Kd (CYP101D1 [1]) | Kd (CYP101D1 [2]) | dH (CYP101D1 [2]) | Kd (CYP101D1 [3]) | Kd (CYP101D1 [4]) | Kd (CYP101D1 [5]) | dH (CYP101D1 [5]) | Molecule
14.9 µM | – | – | – | – | – | – | CC1(C)[C@@H]2CC[C@@]1(C)C(=O)C2 [D-camphor]
– | 41.1 µM | -50.6 kJ/mol | 97.7 µM | 43.3 µM | 94.8 µM | -76.1 kJ/mol | Arx (natural protein)
